Data taken from article PMC3655773 (Acta pharmaceutica Sinica. B, 2012).
“And” between values parts separate entries of the source, which are not always exact repeats. Equal values may be shown once. Read-outs that look alike come from different tables or passages of the source.

Legend:
[1] = Pharmacokinetic assay in rat; conditions: male SD rats; for F (oral bioavailability): i.g. 20 mg/kg vs 3 i.v. 2 mg/kg, dose-normalized AUC(0-t)
[2] = rat, microsomes
[3] = Water solubility analysis; assay type: physicochemical; conditions: pH 7.4, room temperature
Outline: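 Excess test compound in water buffered to pH 7.4 with K2HPO4 phosphate, sonicated with stirring for 1 h at room temperature, then filtered. Supernatant analysed by HPLC on a C18 column (70% MeCN/30% water, 1.0 mL/min, UV 320 nm). Saturated concentration taken from peak area against a five-point (five-fold step) standard curve in MeCN, diluted from an acetonitrile stock.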

[4] = In vitro metabolic stability in SD rat liver microsomes; conditions: 1 μM, NADPH; for k obs (degradation rate constant): SD rat liver microsomes 0.1 mg/mL, parent compound 3 measured; for T1/2: apparent in vitro half-life; for T1/2 / CLint: SD rat liver microsomes; for CLint: intrinsic clearance
[5] = cited from earlier work
[6] = test system: HIV-1; conditions: previous studies, cited from earlier work; for EC50: anti-HIV potency; for TI: therapeutic index
[7] = cited from earlier work; remark: listed apart in the source
[8] = in vitro; conditions: Sprague-Dawley, rat, microsomes, pH 7.4
[9] = i.g. 20 mg/kg in 10% PEG400, parent 3 measured
[10] = i.g. 20 mg/kg in 10% PEG400, plasma parent compound 3 measured

Cc1c(COC(=O)CCC(=O)O)c(=O)oc2c3c(ccc12)OC(C)(C)[C@H](OC(=O)[C@@]12CC[C@@](C)(C(=O)O1)C2(C)C)[C@@H]3OC(=O)[C@@]12CC[C@@](C)(C(=O)O1)C2(C)C (relative stereo) [Compound 6, 4-Oxo-4-[(3′,4′-di-0-(S)-camphanoyl-4-methyl-(+)-cis-kellactone-3-yl)methoxy]butanok acid]
AUC ([1]; i.g. 20 mg/kg): 157.9 ng·h/mL | CL [1, 9]: 1.7 ± 0.333 mL/min/kg | Cmax [1, 9]: 80.9 ± 18.80 ng/mL | MRT(0-t) [1, 9]: 159.5 ± 40.9 min | Tmax [1, 9]: 22.8 min | Vd [1, 9]: 0.669 ± 0.422 L/kg | AUC(0-t) [1, 10]: 157.9 ± 42.94 ng·L/mL | F (oral bioavailability) [1]: 3.3% | CLint [2]: 200 µL/min/mg | T1/2 [2]: 35.27 min

Cc1c(COC(=O)CCC(=O)O)c(=O)oc2c3c(ccc12)OC(C)(C)[C@H](OC(=O)[C@@]12CC[C@@](C)(C(=O)O1)C2(C)C)[C@@H]3OC(=O)[C@@]12CC[C@@](C)(C(=O)O1)C2(C)C (relative stereo) [Compound 8, 4-Oxo-4-[(3′,4′-di-0-(S)-camphanoyl-4-methyl-(+)-cis-kellactone-3-yl)methoxy]butanok acid]
AUC ([1]; i.g. 20 mg/kg): 588.9 ng·h/mL | CL [1, 9]: 0.567 ± 0.067 mL/min/kg | Cmax [1, 9]: 398.5 ± 29.00 ng/mL | MRT(0-t) [1, 9]: 91.02 ± 12.4 min | Tmax [1, 9]: 30 min | Vd [1, 9]: 0.102 ± 0.011 L/kg | AUC(0-t) [1, 10]: 588.9 ± 72.06 ng·L/mL | F (oral bioavailability) [1]: 12.4% | CLint [2]: 270 µL/min/mg | T1/2 [2]: 25.93 min

Cc1c(COC(=O)CN)c(=O)oc2c3c(ccc12)OC(C)(C)[C@H](OC(=O)[C@@]12CCC(C)(C(=O)O1)C2(C)C)[C@@H]3OC(=O)[C@@]12CCC(C)(C(=O)O1)C2(C)C (relative stereo) [Compound 9, [3′,4′-Di-O-(S)-camphanoyl-4-methyl-(+)-cis-kellactone-3-yl]methyl 2-aminoacetate]
CL [1, 9]: 0.617 ± 0.017 mL/min/kg | Cmax [1, 9]: 163.6 ± 13.56 ng/mL | MRT(0-t) [1, 9]: 214.9 ± 18.4 min | Tmax [1, 9]: 15 min | Vd [1, 9]: 0.467 ± 0.063 L/kg | AUC(0-t) [1, 10]: 384.1 ± 6.21 ng·L/mL | F (oral bioavailability) [1]: 7.5% | CLint [2]: 1780 µL/min/mg | T1/2 [2]: 3.90 min

Cc1c(COC(=O)C(C)N)c(=O)oc2c3c(ccc12)OC(C)(C)[C@H](OC(=O)[C@@]12CCC(C)(C(=O)O1)C2(C)C)[C@@H]3OC(=O)[C@@]12CCC(C)(C(=O)O1)C2(C)C (relative stereo) [Compound 10, [3′,4′-Di-O-(S)-camphanoyl-4-methyl-(+)-cis-kellactone-3-yl]methyl 2-aminopropanoate]
systemic clearance (CL) ([1]; i.g. 20 mg/kg): 16 mL/min/kg | CL [1, 9]: 0.267 ± 0.12 mL/min/kg | Cmax [1, 9]: 621.5 ± 79.67 ng/mL | MRT(0-t) [1, 9]: 107.6 ± 10.9 min | Tmax [1, 9]: 45 min | Vd [1, 9]: 0.045 ± 0.017 L/kg | AUC(0-t) [1, 10]: 1296.5 ± 437.6 ng·L/mL | F (oral bioavailability) [1]: 26% and 25.7% | Water solubility [3]: 18 µg/mL | CLint [2]: 140 µL/min/mg | T1/2 [2]: 49.26 min

Cc1c(COC(=O)C(N)C(C)C)c(=O)oc2c3c(ccc12)OC(C)(C)[C@H](OC(=O)[C@@]12CCC(C)(C(=O)O1)C2(C)C)[C@@H]3OC(=O)[C@@]12CCC(C)(C(=O)O1)C2(C)C (relative stereo) [Compound 11, [3′,4′-Di-O-(S)-camphanoyl-4-methyl-(+)-cis-kellactone-3-yl]methyl 2-amino-3-methyl-butanoate]
k obs (degradation rate constant) [4]: 0.023 | T1/2 [4]: 30.09 min | CLint [4]: 230 µL/min/mg

Cc1c(COC(=O)C(N)CC(C)C)c(=O)oc2c3c(ccc12)OC(C)(C)[C@H](OC(=O)[C@@]12CCC(C)(C(=O)O1)C2(C)C)[C@@H]3OC(=O)[C@@]12CCC(C)(C(=O)O1)C2(C)C (relative stereo) [Compound 12, [3′,4′-Di-O-(S) -camphanoyl-4-methyl-(+)-cis-kellactone-3-yl]methyl 2-amino-4-methyl-pentanoate]
CL [1, 9]: 0.433 ± 0.083 mL/min/kg | Cmax [1, 9]: 529.0 ± 192.9 ng/mL | MRT(0-t) [1, 9]: 77.16 ± 5.1 min | Tmax [1, 9]: 30 min | Vd [1, 9]: 0.049 ± 0.020 L/kg | AUC(0-t) [1, 10]: 775.6 ± 162.9 ng·L/mL | F (oral bioavailability) [1]: 15.8% | k obs (degradation rate constant) [4]: 0.023 | T1/2 [4]: 30.77 min | CLint [4]: 230 µL/min/mg

Cc1c(COC(=O)CN)c(=O)oc2c3c(ccc12)OC(C)(C)[C@H](OC(=O)[C@@]12CCC(C)(C(=O)O1)C2(C)C)[C@@H]3OC(=O)[C@@]12CCC(C)(C(=O)O1)C2(C)C.Cl (relative stereo) [Compound 13, [3′,4′-Di-O-(S)-camphanoyl-4-methyl-(+)-cis-kellactone-3-yl]methyl 2-aminoacetate hydrochloride salt]
CL [1, 9]: 0.667 ± 0.167 mL/min/kg | Cmax [1, 9]: 191.1 ± 2.48 ng/mL | MRT(0-t) [1, 9]: 128.2 ± 7.38 min | Tmax [1, 9]: 45 min | Vd [1, 9]: 0.123 ± 0.058 L/kg | AUC(0-t) [1, 10]: 477.8 ± 128.7 ng·L/mL | F (oral bioavailability) [1]: 9.8% | CLint [2]: 260 µL/min/mg | T1/2 [2]: 26.54 min

Cc1cc(=O)oc2c3c(ccc12)OC(C)(C)[C@H](OC(=O)C12CCC(C)(C(=O)O1)C2(C)C)[C@@H]3OC(=O)C12CCC(C)(C(=O)O1)C2(C)C (stereo partly shown) [Compound 2, 4-methyl-DCK]
bioavailability ([5]; rat, in vivo): poor bioavailability | EC50 [6]: 1.5 nM | TI [6]: 15,733

Cc1c(CO)c(=O)oc2c3c(ccc12)OC(C)(C)[C@H](OC(=O)C12CCC(C)(C(=O)O1)C2(C)C)[C@@H]3OC(=O)C12CCC(C)(C(=O)O1)C2(C)C (stereo partly shown) [Compound 3, 3-hydroxymethyl-4-methyl-DCK]
bioavailability (F) ([5]; in rat, previous studies): 15% | CL [1, 9]: 0.333 ± 0.083 mL/min/kg | Cmax [1, 9]: 530.7 ± 120.8 ng/mL | MRT(0-t) [1, 9]: 119 ± 28.7 min | Tmax [1, 9]: 34.8 min | Vd [1, 9]: 0.079 ± 0.039 L/kg | AUC(0-t) [1, 10]: 966.3 ± 219.7 ng·L/mL | F (oral bioavailability) [1]: 17.3% | AUC(0-t) ([1]; i.v. 2 mg/kg in 10% PEG400): 558.4 ± 8.71 ng·L/mL | CL ([1]; i.v. 2 mg/kg in 10% PEG400): 0.05 ± 0.0017 mL/min/kg | MRT(0-t) ([1]; i.v. 2 mg/kg in 10% PEG400): 74.1 ± 10.1 min | Vd ([1]; i.v. 2 mg/kg in 10% PEG400): 0.008 ± 0.002 L/kg | Water solubility [3]: 8.4 µg/mL | EC50 [6]: 4 nM | TI [6]: 6225 | k obs (degradation rate constant) [4]: 0.039 | T1/2 [4]: 17.92 min | CLint [4]: 390 µL/min/mg

CC(C)NCC(O)COc1cccc2ccccc12 (stereo not shown) [PRO, propranolol]
T1/2 in vivo [7]: a Reference compounds: propranolol (moderate metabolism in vivo with T1/2 of 3–5 h). | half-life at 1 μM [8]: 20.7 min
